According to ChEMBL document CHEMBL4316620, “Dihydropyrrolones as bacterial quorum sensing inhibitors” (Bioorg Med Chem Lett, 2019):
The source made the active and inactive calls. The calls are words filed in the database; no cut-off is given here.

How the values were obtained:
[1] = Inhibition of quorum sensing system in Pseudomonas aeruginosa MH602 PlasB::gfp at 125 uM incubated for 15 hrs by GFP reporter gene assay
Procedure, shortened: (§1)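 Reporter strain P. aeruginosa PlasB::gfp (PAMH602) makes its own AHL; lasB promoter drives GFP-ASV. Cultures incubated with compound over 250–31.25 µM at 37 °C for 15 h, then GFP fluorescence read at 535 nm. QSI expressed as % relative to untreated PAMH602 negative control. Furanone positive control.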

Pseudomonas aeruginosa [2] = assay: Toxicity in Pseudomonas aeruginosa MH602 PlasB::gfp assessed as inhibition of bacterial growth at 31.25 uM incubated for 15 hrs by spectrophotometry; type: organism-based; conditions: MH602, 15 h, read-out: GI
Pseudomonas aeruginosa [3] = assay: Inhibition of biofilm formation in Pseudomonas aeruginosa PAO1 at 250 uM incubated for 6 hrs by crystal violet staining based method; type: functional; conditions: for inhibition at 250 µM: PAO1, 6 h
Procedure, shortened: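 P. aeruginosa PA01 biofilm. Cultures grown with or without test compound for 6 h. Biofilm biomass quantified by crystal violet staining (OD550). % inhibition calculated relative to DMSO control.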

[4] = Inhibition of quorum sensing system in Pseudomonas aeruginosa MH602 PlasB::gfp at 250 uM incubated for 15 hrs by GFP reporter gene assay; procedure, shortened: as §1
Pseudomonas aeruginosa [5] = assay: Toxicity in Pseudomonas aeruginosa MH602 PlasB::gfp assessed as inhibition of bacterial growth at 125 uM incubated for 15 hrs by spectrophotometry; type: organism-based; conditions: MH602, 15 h, read-out: GI
Pseudomonas aeruginosa [6] = assay: Toxicity in Pseudomonas aeruginosa MH602 PlasB::gfp assessed as inhibition of bacterial growth at 62.5 uM incubated for 15 hrs by spectrophotometry; type: organism-based; conditions: MH602, 15 h, read-out: GI
Pseudomonas aeruginosa [7] = assay: Toxicity in Pseudomonas aeruginosa MH602 PlasB::gfp assessed as inhibition of bacterial growth at 250 uM incubated for 15 hrs by spectrophotometry; type: organism-based; conditions: MH602, 15 h, read-out: GI
[8] = Inhibition of quorum sensing system in Pseudomonas aeruginosa MH602 PlasB::gfp at 62.5 uM incubated for 15 hrs by GFP reporter gene assay; procedure, shortened: as §1
[9] = Inhibition of quorum sensing system in Pseudomonas aeruginosa MH602 PlasB::gfp at 31.25 uM incubated for 15 hrs by GFP reporter gene assay; procedure, shortened: as §1

inhibition [1] [%]	inhibition [4] [%]	inhibition [8] [%]	inhibition [9] [%]	Compound	inhibition at 31.25 µM (Pseudomonas aeruginosa [2]) [%]	inhibition at 250 µM (Pseudomonas aeruginosa [3]) [%]	inhibition at 125 µM (Pseudomonas aeruginosa [5]) [%]	inhibition at 62.5 µM (Pseudomonas aeruginosa [6]) [%]	inhibition at 250 µM (Pseudomonas aeruginosa [7]) [%]	inhibition (Pseudomonas aeruginosa [3])
50.8	68	33.6	19.6	C=C1NC(=O)C=C1c1ccc(C(=O)O)cc1	≤ 15	12.9	≤ 15	≤ 15	≤ 15	
50.3	52.4	44.9	7.39	C=C1C(c2ccc(Br)cc2)=CC(=O)N1c1ccc(Cl)cc1	≤ 15	43.8	≤ 15	≤ 15	≤ 15	
34.2	55.3	33.5	38.2	C=C1C(c2ccccc2F)=CC(=O)N1CCCC	≤ 15	52.2	≤ 15	≤ 15	≤ 15	
42.7	61.5	26.4	22.6	O=C1C=C(c2ccc(Cl)cc2)CN1	≤ 15	9.6	≤ 15	≤ 15	≤ 15	
60.8	57.7	32.4	31.7	O=C1C=C(c2ccccc2)CN1	≤ 15	14.4	≤ 15	≤ 15	≤ 15	
83.1	87.5	77	65.9	O=C1C=C(Br)/C(=C/Br)O1	15 to 30	87.9	> 30	> 30	> 30	
69.7	72	58.3	37.8	C=C1NC(=O)C=C1c1ccccc1F	≤ 15	51.3	≤ 15	≤ 15	≤ 15	
69.9	80.9	63.5	51.3	C=C1NC(=O)C=C1c1ccc([N+](=O)[O-])cc1	≤ 15	57.2	≤ 15	≤ 15	15 to 30	
75.2	82.3	66.9	63.1	C=C1NC(=O)C=C1c1ccc(Br)cc1	≤ 15	62.5	≤ 15	≤ 15	15 to 30	
62.8	65	53.3	29.6	C=C1C(c2ccccc2F)=CC(=O)N1c1ccc(C)cc1	≤ 15	49.3	≤ 15	≤ 15	≤ 15	
54.9	60.7	48.4	39.7	C=C1C(c2ccccc2F)=CC(=O)N1c1ccc(Br)cc1	≤ 15	49.2	≤ 15	≤ 15	≤ 15	
47	47.2	33.2	26.3	C=C1NC(=O)C(C)=C1c1cccc(C(F)(F)F)c1	≤ 15		≤ 15	≤ 15	≤ 15	
53.9	82.3	53.5	38.2	O=C1C=C(c2ccc(Br)cc2)/C(=C/Br)N1	≤ 15		> 30	15 to 30	> 30	
45.2	59.6	38.1	33.7	C=C1NC(=O)C(C)=C1c1ccc(Br)cc1	≤ 15		≤ 15	≤ 15	≤ 15	

Continued, compound first:

Compound	inhibition [1] [%]	inhibition [4] [%]	inhibition [8] [%]	inhibition [9] [%]	inhibition at 31.25 µM (Pseudomonas aeruginosa [2]) [%]	inhibition at 250 µM (Pseudomonas aeruginosa [3]) [%]	inhibition at 125 µM (Pseudomonas aeruginosa [5]) [%]	inhibition at 62.5 µM (Pseudomonas aeruginosa [6]) [%]	inhibition at 250 µM (Pseudomonas aeruginosa [7]) [%]	inhibition (Pseudomonas aeruginosa [3])
C=C1C(c2ccccc2F)=CC(=O)N1Cc1ccccc1	52.4	55.2	47.5	27	≤ 15		≤ 15	≤ 15	≤ 15	
C=C1C(c2ccccc2F)=CC(=O)N1c1cccc(F)c1	55.2	61.1	41.8	24	≤ 15	58.9	≤ 15	≤ 15	≤ 15	
C=C1NC(=O)C=C1c1ccc(Cl)cc1	64.6	73.8	49.4	33.3	≤ 15	60.9	≤ 15	≤ 15	≤ 15	
C=C1NC(=O)C=C1c1ccc(OC)cc1	62.7	74.4	44.5	37	≤ 15	38.8	≤ 15	≤ 15	15 to 30	
C=C1NC(=O)C(C)=C1c1ccccc1F	48.8	54.8	31.7	28.8	≤ 15		≤ 15	≤ 15	≤ 15	
C=C1NC(=O)C=C1c1cccc(Cl)c1	69.4	73.3	54.7	26.3	≤ 15	47.3	≤ 15	≤ 15	≤ 15	
O=C1C=C(c2ccsc2)CN1	49.3	72.1	26.6	24.7	≤ 15		≤ 15	≤ 15	≤ 15	inactive
C=C1C(c2ccccc2F)=CC(=O)N1c1ccccc1	60.9	63.7	56.9	46.4	≤ 15	38.2	≤ 15	≤ 15	≤ 15	
C=C1C(c2ccc(Br)cc2)=CC(=O)N1c1cccc(F)c1	49.1	50.9	47.7	5.8	≤ 15	29.3	≤ 15	≤ 15	≤ 15	
O=C1C=C(c2cccc(F)c2)CN1	45.5	67.2	24	22.4	≤ 15	21.4	≤ 15	≤ 15	≤ 15	
C=C1C(c2ccc(Br)cc2)=CC(=O)N1c1cccc(Br)c1	60.3	73.2	37.7	12.6	≤ 15	47.1	≤ 15	≤ 15	≤ 15	
O=C1C=C(c2ccccc2F)/C(=C/Br)N1	81.3	86.3	75	61.5	≤ 15		> 30	15 to 30	> 30	
O=C1C=C(c2ccccc2)/C(=C/Br)N1	77.8	84.8	66.6	56.8	≤ 15		> 30	15 to 30	> 30	
C=C1NC(=O)C(C)=C1c1ccc(Cl)cc1	38.2	47.7	33.2	23.7	≤ 15		≤ 15	≤ 15	≤ 15	
C=C1NC(=O)C=C1c1ccc(C)cc1	78.7	80.5	72.3	36.5	≤ 15		≤ 15	≤ 15	≤ 15	
C=C1NC(=O)C=C1c1ccccc1Cl	69.7	72	58.3	37.8	≤ 15		≤ 15	≤ 15	≤ 15	
